The data set is described as follows: Toxicity liver stage against HepG2, at 10uM. Also on record: test concentration 10 uM, cell line HepG2-A16-CD81EGFP. The following applies: human, HepG2-A16-CD81EGFP cells; read-out: INHIBITION
The data set is classed as cell-based. A digest of the protocol: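 Uninfected HepG2-A16-CD81EGFP cells, 3 × 10^3 per well, 1536-well, plated on prespotted compound at 10 μM final, parasite-free screening media added to match infected plates; puromycin 10 μM positive, DMSO 0.5% negative; run in parallel with 48 h PbLuc assay at 37 °C, 5% CO2; viability by CellTiter-Glo luminescence, normalized to controls.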
As for `c1cncc(CN2CCC(c3n[nH]c(C4CC4)n3)CC2)c1`, the cytotoxicity at 10 µM came to 4.99%.

As to `CCN1CC(C(=O)N(C)Cc2ccon2)CC1=O` (configuration not stated), the cytotoxicity at 10 µM is 7.08%. Regarding `Cc1ccc(-c2nc(CN3CCc4cnc(C)nc4C3)no2)cc1`, the cytotoxicity at 10 µM was -5.12%. The value for `Cc1cc(NC(=O)NCC(c2ccc(C)o2)N2CCOCC2)n(C)n1` (configuration not stated) was -32.5%. The same measure for `CCOCC(O)CN1CCN(C(=O)Cc2ccccc2Cl)CC1` (configuration not stated): -1.19%.

For the compound `CN(C)S(=O)(=O)N1CC[C@]2(O)CCN(Cc3cc(F)cc(F)c3)C[C@@H]2C1`, the cytotoxicity at 10 µM was -0.757%. The value for `CC1(C(=O)Nc2ccc(F)c(-n3cccc3)c2)CCOCC1` was -0.0972%; that for `O=C(CCc1nc(Cl)n[nH]1)N1CCC2(CCCNC2=O)C1` (configuration not stated) was -6.37%; that for `Cc1nc(CN2CC(CCCc3ccccn3)(C(=O)N(C)C)C2)co1` was 7.43%. The same measure for `O=C(COc1cccc2c1CCC2=O)NCCOc1ccccc1`: 10.5%; for `N#Cc1ccccc1N1CCCN(CC(=O)Nc2ccc(Cl)cn2)CC1`: -0.539%. For `O=C(CN1CC(n2cccn2)C1)NCC1(c2ccccc2)CCC1`, the cytotoxicity at 10 µM was -3.14%. On to `Cc1cccc(CC(=O)Nc2cnn(C3CCOC3)c2)c1` (configuration not stated), for which the cytotoxicity at 10 µM is -0.813%.

For `O=C1CCC2(CCCN(c3ncnc4[nH]cnc34)C2)CN1CCCO` (configuration not stated), the cytotoxicity at 10 µM is -2.09%.

In the case of `O=C(NCc1cnn2cccnc12)C1CC2(CCNCC2)CN1` (configuration not stated), the cytotoxicity at 10 µM was -8.32%.

`COc1ccccc1C(=O)NCC(c1cccn1C)N1CCOCC1` (configuration not stated): the cytotoxicity at 10 µM amounted to 7.11%.

Turning to `Cc1c(NC(=O)N(C)CCn2cnnc2)cccc1OC1CCCC1`, the cytotoxicity at 10 µM was -0.509%. `CC1(C)Cc2ccccc2-c2nc(NCCO)[nH]c(=O)c21`: the cytotoxicity at 10 µM was -5.46%. The value for `Cc1nc(CN2C(=O)CC[C@@H]3[C@H]2CCN3C(=O)NC2CC2)cs1` was 9.37%. The value for `CS(=O)(=O)N1CCn2c(C(=O)N3CCOCC3)cnc2C1` was -4.63%; that for `Cc1nc(C(=O)N2C[C@@H]3CN(S(C)(=O)=O)CCO[C@@H]3C2)cs1` was 1.98%; that for `CCc1nnc(SCC(=O)Nc2cc(C(C)(C)C)nn2C)[nH]1` was 7.28%.

Turning to `COC[C@H](C)Nc1cc(C)c2ccc(SC)cc2n1`, the cytotoxicity at 10 µM was determined as 0.466%. Take `Cc1nn(C)c2nc(N3CCCC3c3nccs3)sc12` (configuration not stated): the cytotoxicity at 10 µM is -2.87%.

For `CCS(=O)(=O)N1CCC(OCCCc2ccccc2)C1` (configuration not stated), the cytotoxicity at 10 µM is 8.59%. The value for `O=c1cc(CN2CCCC2)nc2n1CCCN(CC1CCOCC1)C2` was 9.97%.

In the case of `Cn1cc2c(n1)C(CNC1CCOCC1)OCC2` (configuration not stated), the cytotoxicity at 10 µM stood at 9.31%. The value for `O=C1CNc2ncnc(N3CCN(c4ccccc4F)CC3)c2N1` was 7.69%; that for `CCOC(=O)CCNC(=O)c1nc(OCC)ccc1Cl` was -7.6%; that for `CCCC(=O)N1CCC(C(=O)NCCNc2ncccn2)CC1` was -20%. The value for `NC(=O)C(NC(=O)COC1CCCCC1)c1ccccc1` (configuration not stated) was -4.65%; that for `COc1ccc(CNCC2CN(C3CC3)CCO2)cc1OC` (configuration not stated) was -17%; that for `Cc1csc(CN(C)C2CCN(c3sccc3C#N)C2=O)n1` (configuration not stated) was 5.44%. For the compound `O=C(NCCc1nccs1)N1CCC(n2cccc2)CC1`, the cytotoxicity at 10 µM came out at 5.87%.

`Cc1cnn(CC(C)NCC(=O)NCCOc2ccccc2)c1` (configuration not stated): the cytotoxicity at 10 µM was 1.36%.

For `O=c1[nH]c2cn(-c3ccc(F)cc3)c(=O)n2n1Cc1cccc(Cl)c1`, the cytotoxicity at 10 µM is 6.59%. As to `CCCn1nc2c(cc1=O)CN(CCCN1CCCC1=O)CC2`, the cytotoxicity at 10 µM was -6.49%.

`OC(c1ccccc1)c1cn(C2CCN(Cc3nccs3)CC2)nn1` (configuration not stated): the cytotoxicity at 10 µM amounted to 7.44%. For `OCCCN1CCCC1c1cccc(Br)c1` (configuration not stated), the cytotoxicity at 10 µM was found to be 5.71%. For `O=C(C1CCOCC1)N1CCO[C@H]2[C@@H](OCc3ccncc3)CC[C@@H]21`, the cytotoxicity at 10 µM was 5.54%.

With `CC(C)N(C)Cc1cc(=O)n2c(n1)CN(S(=O)(=O)C1CC1)CCC2`, the cytotoxicity at 10 µM was 0.819%.

`CCC(C)N1Cc2c(C(=O)N3CCOCC3)nn(C)c2C1` (configuration not stated): the cytotoxicity at 10 µM was -95.9%. The value for `N#CCCCS(=O)(=O)N1CCCC1CC(=O)c1cccs1` (configuration not stated) was -5.07%; that for `N#CC1(NC(=O)CN2CCC(c3ccnn3CCO)CC2)CCCC1` was 2.85%; that for `CN(Cc1ncnn1C)C(=O)c1ccccc1NCc1ccccc1` was 15.3%.

As for `O=C(CO)N1CCC(c2cncc(-c3cccc(Cl)c3)n2)CC1`, the cytotoxicity at 10 µM is -0.105%. The same measure for `c1cncc(-c2noc(CNc3ncnc4c3CCNCC4)n2)c1`: 3.18%; for `Cc1cnn(-c2cccc(N3CCCC3)n2)c1`: -6.26%. The value for `CCc1nc(N2CCN(c3ncccn3)CC2)c2cnn(C)c2n1` was -1.04%; that for `CN(C)[C@@H]1CO[C@H](CNC(=O)c2cccs2)[C@H]1O` was -1.37%. `CCN1CCC12CCN(C(=O)c1ccsc1)C2` (configuration not stated): the cytotoxicity at 10 µM is -148%. On to `Cc1ccc(CN2CCC[C@]3(C(=O)O)CN(C)C[C@@H]3C2)s1`, for which the cytotoxicity at 10 µM was -106%. Regarding `Cc1nc(CNC(=O)Nc2cc(F)ccc2OC(F)F)no1`, the cytotoxicity at 10 µM was determined as 0.311%. The same measure for `Cc1nc(-c2cccc(C(=O)O)c2)cc(C2CCCN(C(C)C)C2)n1` (configuration not stated): -7.44%; for `Cc1nnc2ccc(C(=O)N3CCSC(C)(C)C3)cn12`: -3.54%. The value for `O=C(NCC(O)COc1ccc(C(F)(F)F)cc1)Nc1nncs1` (configuration not stated) was -14.2%.

In the case of `Cc1cc(C[C@@H]2CCC[C@H]2NCc2c[nH]nc2-c2ccccc2)on1`, the cytotoxicity at 10 µM is -14%. The value for `O=C1COc2cc(C(=O)N3CCCC(n4cccn4)C3)ccc2N1` (configuration not stated) was -22.6%. The same measure for `Cc1ccc(N2CCCC(N(C)Cc3ccccn3)C2)nn1` (configuration not stated): -4.01%; for `Cn1ccnc1CN1CCCC(CCCc2ccccn2)(C(N)=O)C1` (configuration not stated): 2.83%; for `Cc1ccc(CN2CCCC(c3cnccn3)C2)s1` (configuration not stated): 2.46%.

Take `Cc1ccccc1Oc1ncccc1CNS(=O)(=O)N(C)C`: the cytotoxicity at 10 µM was -4.09%. For the compound `COc1cccc(SCC(=O)N2CCC(N3CCCC(O)C3)CC2)c1` (configuration not stated), the cytotoxicity at 10 µM was -18.7%. For `COc1cc(N2CCCC3(CCN(c4cncnc4)C3=O)C2)ncn1` (configuration not stated), the cytotoxicity at 10 µM is -103%.

For the compound `CNC(=O)c1cc2c(nc1NCC(C)C)CCN(c1ncccn1)CC2`, the cytotoxicity at 10 µM was -157%.

With `CCCc1nc(C)c(C(=O)NCCN2CCN(CC)CC2)s1`, the cytotoxicity at 10 µM was -10.6%.

For `CN1C[C@H](c2ccccc2)[C@H]2CN(C(=O)Cc3cccc(O)c3)CC[C@H]21`, the cytotoxicity at 10 µM was determined as 4.98%. With `CCNc1ncc(CN(CCN(C)C)Cc2ccc(C)s2)cn1`, the cytotoxicity at 10 µM is -46.1%. The same measure for `COC(=O)CCCN(C)C(=O)c1cc(F)cc2[nH]cnc12`: -2.23%; for `CCN(CC)S(=O)(=O)CC(=O)N1CCc2ccc(Cl)cc21`: -5.42%; for `CCN(C)C(=O)c1coc(COc2ccccc2)n1`: 3.36%. The value for `CC1CN(c2ccc(CNC(=O)NCCn3ccnc3)cn2)CCO1` (configuration not stated) was 8.4%.

The values above are taken from ChEMBL document CHEMBL4513216, “Probing the Open Global Health Chemical Diversity Library for Multistage-Active Starting Points for Next-Generation Antimalarials” (ACS Infect Dis, 2020).
